Test results as given in ChEMBL document CHEMBL1155415, “Synthesis, characterization, and in vitro antimicrobial activities of 5-alkenyl/hydroxyalkenyl-2-phenylamine-1,3,4-oxadiazoles and thiadiazoles” (2010).
≈ marks a conversion by molar mass, not a printed value.

Experiments:
Format in all cases: functional
[1] = test system: Staphylococcus aureus; assay: Antibacterial activity against Staphylococcus aureus ATCC 25923 after 24 hrs by disc diffusion method
Outline: (§1)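 Agar disc diffusion. A standard inoculum of […] c.f.u./ml (0.5 McFarland) was spread evenly on agar. 6 mm Whatman no. 1 paper discs, dry-heat sterilized (140 °C, 1 h), were soaked in test compound and placed on nutrient agar. Plates were inverted and incubated 24 h at 37 °C. Read-out: diameter of the inhibition zone.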

[2] = test system: Talaromyces marneffei; assay: Antifungal activity against Penicillium marneffei after 48 hrs by two fold dilution technique
Outline: (§2)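 Broth MIC. Broth with log two-fold serial dilutions of compound was inoculated with about 1.6 × 10⁴–6 × 10⁴ c.f.u./ml of fungus and incubated 48 h at 35 °C. MIC is the lowest concentration arresting fungal growth.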

[3] = test system: Streptococcus pyogenes; assay: Antibacterial activity against Streptococcus pyogenes after 24 hrs by two fold dilution technique
Outline: (§3)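 Broth dilution MIC. Nutrient broth held log two-fold serial dilutions of compound and was inoculated with about 5 × 10⁵ c.f.u./ml of actively dividing bacteria. Incubation was 24 h at 37 °C, with growth checked visually and spectrophotometrically. MIC is the lowest concentration arresting growth.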

[4] = test system: Trichophyton mentagrophytes; assay: Ratio of MFC to MIC for Trichophyton mentagrophytes
Outline: (§4)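 MFC: 0.1 ml from each MIC tube was spread on agar and colonies were counted after 48 h at 35 °C. MFC is the lowest concentration killing 99.9% of the inoculum. The MFC/MIC ratio was then calculated to classify activity as fungistatic or fungicidal.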

[5] = test system: Trichophyton mentagrophytes; assay: Antifungal activity against Trichophyton mentagrophytes after 48 hrs by two fold dilution technique; outline: as §2
[6] = test system: Staphylococcus aureus; assay: Antibacterial activity against Staphylococcus aureus ATCC 25923 after 18 to 24 hrs
[7] = test system: Candida albicans; assay: Ratio of MFC to MIC for Candida albicans; outline: as §4
[8] = test system: Trichophyton mentagrophytes; assay: Antifungal activity against Trichophyton mentagrophytes after 48 hrs by disk diffusion method
Outline: (§5)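 Agar well diffusion with compounds in DMSO. The dish was lawned with a saline spore suspension, excess decanted, and dried 1 h at 37 °C. Wells were punched. Read-out: inhibition zone in mm. Griseofulvin served as standard and DMSO as negative control.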

[9] = test system: Aspergillus fumigatus; assay: Antifungal activity against Aspergillus fumigatus after 48 hrs by disk diffusion method; outline: as §5
[10] = test system: Talaromyces marneffei; assay: Ratio of MFC to MIC for Penicillium marneffei; outline: as §4
[11] = test system: Streptococcus pyogenes; assay: Antibacterial activity against Streptococcus pyogenes after 18 to 24 hrs
[12] = test system: Pseudomonas aeruginosa; assay: Antibacterial activity against Pseudomonas aeruginosa ATCC 27853 after 24 hrs by disc diffusion method; outline: as §1
[13] = test system: Talaromyces marneffei; assay: Antifungal activity against Penicillium marneffei after 48 hrs by disk diffusion method; outline: as §5
[14] = test system: Candida albicans; assay: Antifungal activity against Candida albicans after 48 hrs by disk diffusion method; outline: as §5
[15] = test system: Aspergillus fumigatus; assay: Antifungal activity against Aspergillus fumigatus after 48 hrs by two fold dilution technique; outline: as §2
[16] = test system: Aspergillus fumigatus; assay: Ratio of MFC to MIC for Aspergillus fumigatus; outline: as §4
[17] = test system: Escherichia coli; assay: Antibacterial activity against Escherichia coli ATCC 25922 after 24 hrs by disc diffusion method; outline: as §1
[18] = test system: Klebsiella pneumoniae; assay: Antibacterial activity against Klebsiella pneumoniae after 24 hrs by two fold dilution technique; outline: as §3
[19] = test system: Pseudomonas aeruginosa; assay: Antibacterial activity against Pseudomonas aeruginosa ATCC 27853 after 24 hrs by two fold dilution technique; conditions: ATCC 27853, 24 h; outline: as §3
[20] = test system: Escherichia coli; assay: Antibacterial activity against Escherichia coli ATCC 25922 after 24 hrs by two fold dilution technique; conditions: ATCC 25922, 24 h; outline: as §3
[21] = test system: Klebsiella pneumoniae; assay: Antibacterial activity against Klebsiella pneumoniae after 18 to 24 hrs
[22] = test system: Candida albicans; assay: Antifungal activity against Candida albicans after 48 hrs by two fold dilution technique; outline: as §2
[23] = test system: Streptococcus pyogenes; assay: Antibacterial activity against Streptococcus pyogenes after 24 hrs by disc diffusion method; outline: as §1
[24] = test system: Pseudomonas aeruginosa; assay: Antibacterial activity against Pseudomonas aeruginosa ATCC 27853 after 18 to 24 hrs
[25] = test system: Staphylococcus aureus; assay: Antibacterial activity against Staphylococcus aureus ATCC 25923 after 24 hrs by two fold dilution technique; conditions: ATCC 25923, 24 h; outline: as §3
[26] = test system: Escherichia coli; assay: Antibacterial activity against Escherichia coli ATCC 25922 after 18 to 24 hrs
[27] = test system: Klebsiella pneumoniae; assay: Antibacterial activity against Klebsiella pneumoniae after 24 hrs by disc diffusion method; outline: as §1
[28] = test system: Staphylococcus aureus; assay: Antibacterial activity against Staphylococcus aureus ATCC 25923 at 30 ug after 24 hrs by disc diffusion method; conditions: ATCC 25923, 24 h, read-out: DIZ
Outline: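 Disc diffusion. Inoculum of […] c.f.u./ml (0.5 McFarland) spread on sterile nutrient agar plates. 6 mm Whatman no. 1 paper discs, dry-heat sterilised at 140 °C for 1 h, soaked in a known concentration of compound, then placed on the agar. DMSO disc as negative control. Plates inverted, incubated 24 h at 37 °C. Zone of inhibition diameter measured in mm.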

[29] = test system: Pseudomonas aeruginosa; assay: Antibacterial activity against Pseudomonas aeruginosa ATCC 27853 at 30 ug after 24 hrs by disc diffusion method; conditions: ATCC 27853, 24 h, read-out: DIZ; outline: as §1
[30] = test system: Streptococcus pyogenes; assay: Antibacterial activity against Streptococcus pyogenes at 30 ug after 24 hrs by disc diffusion method; conditions: read-out: DIZ; outline: as §1
[31] = test system: Escherichia coli; assay: Antibacterial activity against Escherichia coli ATCC 25922 at 30 ug after 24 hrs by disc diffusion method; conditions: ATCC 25922, 24 h, read-out: DIZ; outline: as §1
[32] = test system: Klebsiella pneumoniae; assay: Antibacterial activity against Klebsiella pneumoniae at 30 ug after 24 hrs by disc diffusion method; conditions: read-out: DIZ; outline: as §1

Row | SMILES | diameter of the inhibition zone (DIZ) [1] [mm] | MFC [2] [mg/L] | MIC [2] [mg/L] | MIC [3] [mg/L] | Ratio [4] | MFC [5] [mg/L] | MIC [5] [mg/L] | MBC [6] [mg/L] | Ratio [7] | diameter of the inhibition zone (DIZ) [8] [mm] | diameter of the inhibition zone (DIZ) [9] [mm] | Ratio [10] | MBC [11] [mg/L] | MIC [18] [mg/L] | MIC [19] [mg/L] | MIC [20] [mg/L] | MBC [21] [mg/L] | MBC [24] [mg/L] | MIC [25] [mg/L] | MBC [26] [mg/L] | other results
1 | C=CCCCCCCCCc1nnc(Nc2ccccc2)s1 | 13.1 | 100 (≈ 317 µM) | 25 (≈ 79.2 µM) | 25 (≈ 79.2 µM) | 2 | 50 (≈ 158 µM) | 25 (≈ 79.2 µM) | 25 (≈ 79.2 µM) | 2 | 14.1 | 16.5 | 4 | 50 (≈ 158 µM) | 25 (≈ 79.2 µM) | 12.5 (≈ 39.6 µM) | 25 (≈ 79.2 µM) | 50 (≈ 158 µM) | 25 (≈ 79.2 µM) | 12.5 (≈ 39.6 µM) | 100 (≈ 317 µM) | diameter of the inhibition zone (DIZ) [12]: 17.2 mm; diameter of the inhibition zone (DIZ) [13]: 10.2 mm; diameter of the inhibition zone (DIZ) [14]: 19.5 mm; MFC [15]: 100 mg/L (≈ 317 µM); MIC [15]: 25 mg/L (≈ 79.2 µM); Ratio [16]: 4; diameter of the inhibition zone (DIZ) [17]: 15.2 mm; MFC [22]: 50 mg/L (≈ 158 µM); MIC [22]: 25.5 mg/L (≈ 80.8 µM); diameter of the inhibition zone (DIZ) [23]: 13.5 mm; diameter of the inhibition zone (DIZ) [27]: 12.8 mm
2 | CCCCC/C=C\CCC(O)CCCCCCCc1nnc(Nc2ccccc2)s1 (stereo not drawn) | 20.8 | 100 (≈ 233 µM) | 25 (≈ 58.2 µM) | 6.25 (≈ 14.5 µM) | 4 | 100 (≈ 233 µM) | 25 (≈ 58.2 µM) | 12.5 (≈ 29.1 µM) | 2 | 19 | 21.8 | 4 | 25 (≈ 58.2 µM) | 6.25 (≈ 14.5 µM) | 6.25 (≈ 14.5 µM) | 6.25 (≈ 14.5 µM) | 6.25 (≈ 14.5 µM) | 25 (≈ 58.2 µM) | 6.25 (≈ 14.5 µM) | 12.5 (≈ 29.1 µM) | diameter of the inhibition zone (DIZ) [12]: 25.9 mm; diameter of the inhibition zone (DIZ) [13]: 15.2 mm; diameter of the inhibition zone (DIZ) [14]: 24.9 mm; MFC [15]: 50 mg/L (≈ 116 µM); MIC [15]: 25 mg/L (≈ 58.2 µM); Ratio [16]: 2; diameter of the inhibition zone (DIZ) [17]: 22.9 mm; MFC [22]: 50 mg/L (≈ 116 µM); MIC [22]: 25 mg/L (≈ 58.2 µM); diameter of the inhibition zone (DIZ) [23]: 21.1 mm; diameter of the inhibition zone (DIZ) [27]: 19.9 mm
3 | CCCCCCCC/C=C\CCCCCCCc1nnc(Nc2ccccc2)s1 | 12.9 | 12.5 (≈ 30.2 µM) | 6.25 (≈ 15.1 µM) | 12.5 (≈ 30.2 µM) | 2 | 12.5 (≈ 30.2 µM) | 6.25 (≈ 15.1 µM) | 25 (≈ 60.4 µM) | 2 | 20.3 | 23.8 | 2 | 100 (≈ 242 µM) | 25 (≈ 60.4 µM) | 12.5 (≈ 30.2 µM) | 25 (≈ 60.4 µM) | 50 (≈ 121 µM) | 25 (≈ 60.4 µM) | 12.5 (≈ 30.2 µM) | 50 (≈ 121 µM) | diameter of the inhibition zone (DIZ) [12]: 16.3 mm; diameter of the inhibition zone (DIZ) [13]: 16.1 mm; diameter of the inhibition zone (DIZ) [14]: 27.2 mm; MFC [15]: 25 mg/L (≈ 60.4 µM); MIC [15]: 6.25 mg/L (≈ 15.1 µM); Ratio [16]: 4; diameter of the inhibition zone (DIZ) [17]: 14.8 mm; MFC [22]: 12.5 mg/L (≈ 30.2 µM); MIC [22]: 6.25 mg/L (≈ 15.1 µM); diameter of the inhibition zone (DIZ) [23]: 13.1 mm; diameter of the inhibition zone (DIZ) [27]: 12.1 mm
4 | O=C(N[C@H](CO)[C@H](O)c1ccc([N+](=O)[O-])cc1)C(Cl)Cl [CHLORAMPHENICOL] | – | – | – | 6.25 (≈ 19.3 µM) | – | – | – | 12.5 (≈ 38.7 µM) | – | – | – | – | 12.5 (≈ 38.7 µM) | 6.25 (≈ 19.3 µM) | 6.25 (≈ 19.3 µM) | 6.25 (≈ 19.3 µM) | 12.5 (≈ 38.7 µM) | 12.5 (≈ 38.7 µM) | 6.25 (≈ 19.3 µM) | 12.5 (≈ 38.7 µM) | zone of inhibition at 30 µg/disc [28]: 22 mm; zone of inhibition at 30 µg/disc [29]: 32 mm; zone of inhibition at 30 µg/disc [30]: 23 mm; zone of inhibition at 30 µg/disc [31]: 27 mm; zone of inhibition at 30 µg/disc [32]: 19 mm
